# Experimental data from ChEMBL document CHEMBL1155143, “Interaction of the GraRS two-component system with the VraFG ABC transporter to support vancomycin-intermediate resistance in Staphylococcus aureus” (2007).
# Active and inactive are the calls of the source. The rule behind the calls is not given here.
# Legend:
# Staphylococcus aureus [1] = experiment: Antimicrobial activity against methicillin-resistant Staphylococcus aureus COL graR mutant assessed as hypersensitivity at 1 ug/ml; format: functional, organism-based
# Procedure, shortened: (§1)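 Overnight CSMHB cultures (Mueller-Hinton broth with 25 μg/ml Ca2+ and 12.5 μg/ml Mg2+) were adjusted to A650 1.1 (~10^9 CFU/ml). They were diluted 200 μl per 7 ml CSMHB with or without 1 μg/ml vancomycin, and growth curves were plotted as A650 over time. Plasmid-carrying strains received 10 μg/ml chloramphenicol.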
# Staphylococcus aureus [2] = experiment: Antimicrobial activity against methicillin-resistant Staphylococcus aureus COL assessed as hypersensitivity at 1 ug/ml; format: functional, organism-based; procedure, shortened: as §1
# Staphylococcus aureus [3] = experiment: Antimicrobial activity against methicillin-resistant Staphylococcus aureus sacol1355 mutant assessed as hypersensitivity at 1 ug/ml; format: functional, organism-based; procedure, shortened: as §1
# Staphylococcus aureus [4] = experiment: Antimicrobial activity against methicillin-resistant Staphylococcus aureus sacol2358 mutant assessed as hypersensitivity at 1 ug/ml; format: functional, organism-based; procedure, shortened: as §1
# Staphylococcus aureus [5] = experiment: Antimicrobial activity against wild type vancomycin-intermediate resistant Staphylococcus aureus Mu50 by microdilution assay; format: functional
# Procedure, shortened: (§2)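 Standardized CLSI broth microdilution was run in CSMHB with 10^5 CFU/ml inoculum and scored at 48 h. Values are medians of at least three independent experiments. Daptomycin MICs for Mu50 strains were read by Etest per the supplied protocol instead of microdilution.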
# Staphylococcus aureus [6] = experiment: Antimicrobial activity against wild type methicillin-resistant Staphylococcus aureus COL expressing pEPSA5graRS1 plasmid by microdilution assay
# Staphylococcus aureus [7] = experiment: Antimicrobial activity against wild type vancomycin-intermediate resistant Staphylococcus aureus Mu50 expressing pEPSA5 plasmid by microdilution assay
# Staphylococcus aureus [8] = experiment: Antimicrobial activity against wild type vancomycin-intermediate resistant Staphylococcus aureus Mu50 expressing pEPSA5graRS1 plasmid by microdilution assay
# Staphylococcus aureus [9] = experiment: Antimicrobial activity against wild type vancomycin-intermediate resistant Staphylococcus aureus Mu50 expressing pEPSA5graFG1 plasmid by microdilution assay
# Staphylococcus aureus [10] = experiment: Antimicrobial activity against wild type vancomycin-intermediate resistant Staphylococcus aureus Mu50 expressing pEPSA5graRS2 plasmid by microdilution assay
# Staphylococcus aureus [11] = experiment: Antimicrobial activity against vancomycin-intermediate resistant Staphylococcus aureus Mu50 vraG mutant expressing pEPSA5graRS1 plasmid by microdilution assay
# Staphylococcus aureus [12] = experiment: Antimicrobial activity against methicillin-resistant Staphylococcus aureus sacol2646 mutant assessed as hypersensitivity at 1 ug/ml; format: functional, organism-based; procedure, shortened: as §1
# Staphylococcus aureus [13] = experiment: Antimicrobial activity against vancomycin-intermediate resistant Staphylococcus aureus Mu50 graR mutant microdilution assay; format: functional; procedure, shortened: as §2
# Staphylococcus aureus [14] = experiment: Antimicrobial activity against vancomycin-intermediate resistant Staphylococcus aureus Mu50 vraG mutant microdilution assay; format: functional; procedure, shortened: as §2
# Staphylococcus aureus [15] = experiment: Antimicrobial activity against wild type methicillin-resistant Staphylococcus aureus COL by microdilution assay; format: functional, organism-based; procedure, shortened: as §2
# Staphylococcus aureus [16] = experiment: Antimicrobial activity against methicillin-resistant Staphylococcus aureus COL graR mutant by microdilution assay; format: functional, organism-based; procedure, shortened: as §2
# Staphylococcus aureus [17] = experiment: Antimicrobial activity against methicillin-resistant Staphylococcus aureus COL graS mutant by microdilution assay; format: functional, organism-based; procedure, shortened: as §2
# Staphylococcus aureus [18] = experiment: Antimicrobial activity against methicillin-resistant Staphylococcus aureus COL vraG mutant by microdilution assay; format: functional, organism-based; procedure, shortened: as §2
# Staphylococcus aureus [19] = experiment: Antimicrobial activity against wild type methicillin-resistant Staphylococcus aureus COL expressing pEPSA5 plasmid by microdilution assay; format: functional, organism-based
# Procedure, shortened: (§3)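 CLSI broth microdilution was run in CSMHB with 10^5 CFU/ml for strains carrying pEPSA5-based plasmids. Chloramphenicol 10 μg/ml maintained the plasmid, and growth was scored at 72 h. Media were used with or without 0.5% xylose or glucose. MIC is the median over all conditions from three independent experiments.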
# Staphylococcus aureus [20] = experiment: Antimicrobial activity against wild type methicillin-resistant Staphylococcus aureus COL expressing pEPSA5graRS2 plasmid by microdilution assay; format: functional, organism-based; procedure, shortened: as §3
# Staphylococcus aureus [21] = experiment: Antimicrobial activity against wild type methicillin-resistant Staphylococcus aureus COL expressing pEPSA5vraFG2 plasmid by microdilution assay; format: functional, organism-based; procedure, shortened: as §3
# Staphylococcus aureus [22] = experiment: Antimicrobial activity against wild type methicillin-resistant Staphylococcus aureus COL expressing pEPSA5vraFG1 plasmid by microdilution assay; format: functional, organism-based; procedure, shortened: as §3
# Staphylococcus aureus [23] = experiment: Antimicrobial activity against wild type methicillin-susceptible Staphylococcus aureus RN6390 by microdilution assay; format: functional, organism-based; procedure, shortened: as §2
# Staphylococcus aureus [24] = experiment: Antimicrobial activity against methicillin-susceptible Staphylococcus aureus RN6390 graR by microdilution assay; format: functional, organism-based; procedure, shortened: as §2
# Staphylococcus aureus [25] = experiment: Antimicrobial activity against methicillin-susceptible Staphylococcus aureus RN6390 vraG by microdilution assay; format: functional, organism-based; procedure, shortened: as §2
# Staphylococcus aureus [26] = experiment: Antimicrobial activity against methicillin-susceptible Staphylococcus aureus RN6390 graS by microdilution assay; format: functional, organism-based; procedure, shortened: as §2
# Staphylococcus aureus [27] = conditions: COL
Molecule,MIC (Staphylococcus aureus [5]),MIC (Staphylococcus aureus [13]),MIC (Staphylococcus aureus [14]),other results
CN[C@H](CC(C)C)C(=O)N[C@H]1C(=O)N[C@@H](CC(N)=O)C(=O)N[C@H]2C(=O)N[C@H]3C(=O)N[C@H](C(=O)N[C@H](C(=O)O)c4cc(O)cc(O)c4-c4cc3ccc4O)[C@H](O)c3ccc(c(Cl)c3)Oc3cc2cc(c3O[C@@H]2O[C@H](CO)[C@@H](O)[C@H](O)[C@H]2O[C@H]2C[C@](C)(N)[C@H](O)[C@H](C)O2)Oc2ccc(cc2Cl)[C@H]1O [VANCOMYCIN],8 µg/mL,–,–,Activity (Staphylococcus aureus [1]): Active; Activity (Staphylococcus aureus [2]): inactive; Activity (Staphylococcus aureus [3]): inactive; Activity (Staphylococcus aureus [4]): inactive; MIC (Staphylococcus aureus [6]): 8 µg/mL; MIC (Staphylococcus aureus [7]): 8 µg/mL; MIC (Staphylococcus aureus [8]): 8 µg/mL; MIC (Staphylococcus aureus [9]): 8 µg/mL; MIC (Staphylococcus aureus [10]): 8 µg/mL; MIC (Staphylococcus aureus [11]): 8 µg/mL; Activity (Staphylococcus aureus [12]): inactive
CN(C)[C@@H]1C(O)=C(C(N)=O)C(=O)[C@@]2(O)C(O)=C3C(=O)c4c(O)cccc4[C@@](C)(O)[C@H]3C[C@@H]12 [TETRACYCLINE],64 µg/mL,128 µg/mL,64 µg/mL,–
O=C(O)c1cn(C2CC2)c2cc(N3CCNCC3)c(F)cc2c1=O [CIPROFLOXACIN],32 µg/mL,64 µg/mL,64 µg/mL,–
CO[C@@H]1[C@@H](OC(N)=O)[C@@H](O)[C@H](Oc2ccc3c(O)c(NC(=O)c4ccc(O)c(CC=C(C)C)c4)c(=O)oc3c2C)OC1(C)C [NOVOBIOCIN],0.125 µg/mL,0.25 µg/mL,0.125 µg/mL,–
O=C(N[C@H](CO)[C@H](O)c1ccc([N+](=O)[O-])cc1)C(Cl)Cl [CHLORAMPHENICOL],8 µg/mL,8 µg/mL,8 µg/mL,–
COc1cc(Cc2cnc(N)nc2N)cc(OC)c1OC [TRIMETHOPRIM],4 µg/mL,2 µg/mL,4 µg/mL,–
CCCCCCCCCC(=O)N[C@@H](Cc1c[nH]c2ccccc12)C(=O)N[C@H](CC(N)=O)C(=O)N[C@@H](CC(=O)O)C(=O)N[C@@H]1C(=O)NCC(=O)N[C@@H](CCCN)C(=O)N[C@@H](CC(=O)O)C(=O)N[C@H](C)C(=O)N[C@@H](CC(=O)O)C(=O)NCC(=O)N[C@H](CO)C(=O)N[C@@H]([C@H](C)CC(=O)O)C(=O)N[C@@H](CC(=O)c2ccccc2N)C(=O)O[C@@H]1C,2 µg/mL,1 µg/mL,2 µg/mL,–
C[C@@H]1O[C@@H]1P(=O)(O)O [FOSFOMYCIN],1020 µg/mL,1020 µg/mL,1020 µg/mL,–
POLYMYXIN B,128 µg/mL,16 µg/mL,16 µg/mL,MIC (Staphylococcus aureus [15]): 64 µg/mL; MIC (Staphylococcus aureus [16]): 8 µg/mL; MIC (Staphylococcus aureus [17]): 8 µg/mL; MIC (Staphylococcus aureus [18]): 8 µg/mL; MIC (Staphylococcus aureus [19]): 64 µg/mL; MIC (Staphylococcus aureus [20]): 64 µg/mL; MIC (Staphylococcus aureus [21]): 64 µg/mL; MIC (Staphylococcus aureus [22]): 64 µg/mL; MIC (Staphylococcus aureus [23]): 32 µg/mL; MIC (Staphylococcus aureus [24]): 4 µg/mL; MIC (Staphylococcus aureus [25]): 4 µg/mL; MIC (Staphylococcus aureus [26]): 4 µg/mL; MIC (Staphylococcus aureus [27]): 128 µg/mL
CC[C@H](C)[C@@H]1NC(=O)[C@H](CO)NC(=O)[C@@H]2CCCN2C(=O)[C@H](C)NC(=O)CNC(=O)[C@H](CC(C)C)NC(=O)[C@H](CCCCN)N[C@H](CCCCN)NC(=O)[C@H](CCSC)NC(=O)[C@H](CCCNC(=N)N)NC(=O)[C@H](Cc2c[nH]c3ccccc23)NC(=O)[C@H](CCC(N)=O)NC(=O)[C@H](Cc2c[nH]c3ccccc23)NC(=O)[C@H](CCCNC(=N)N)NC(=O)[C@H](CCCNC(=N)N)NC(=O)[C@@H](NC(=O)[C@H](CCCCN)NC(=O)[C@@H](N)Cc2ccccc2)CSSC[C@@H](C(=O)N[C@H](C(=O)N[C@@H](CCCNC(=N)N)C(=O)N[C@@H](C)C(=O)N[C@@H](Cc2ccccc2)C(=O)O)C(C)C)NC(=O)[C@H]([C@@H](C)O)NC1=O [LACTOFERRICIN],≥ 512 µg/mL,≥ 512 µg/mL,≥ 512 µg/mL,–
C/C(=C\C(=O)OCCCCCCCCC(=O)O)C[C@@H]1OC[C@H](C[C@@H]2O[C@H]2[C@@H](C)[C@H](C)O)[C@@H](O)[C@H]1O [MUPIROCIN],0.25 µg/mL,0.25 µg/mL,0.25 µg/mL,–
CC[C@H]1OC(=O)[C@H](C)[C@@H](O[C@H]2C[C@@](C)(OC)[C@@H](O)[C@H](C)O2)[C@H](C)[C@@H](O[C@@H]2O[C@H](C)C[C@H](N(C)C)[C@H]2O)[C@](C)(O)C[C@@H](C)C(=O)[C@H](C)[C@@H](O)[C@]1(C)O [ERYTHROMYCIN],≥ 2050 µg/mL,1020 µg/mL,≥ 2050 µg/mL,–
N[C@@H]1CONC1=O [CYCLOSERINE],128 µg/mL,64 µg/mL,64 µg/mL,–
CO[C@H]1/C=C/O[C@@]2(C)Oc3c(C)c(O)c4c(O)c(c(/C=N/N5CCN(C)CC5)c(O)c4c3C2=O)NC(=O)/C(C)=C\C=C\[C@H](C)[C@H](O)[C@@H](C)[C@@H](O)[C@@H](C)[C@H](OC(C)=O)[C@@H]1C [RIFAMPIN],1020 µg/mL,1020 µg/mL,1020 µg/mL,–
Cc1onc(-c2ccccc2)c1C(=O)N[C@@H]1C(=O)N2[C@@H]1SC(C)(C)[C@@H]2C(=O)O [OXACILLIN],512 µg/mL,256 µg/mL,1020 µg/mL,–
NC[C@H]1O[C@H](O[C@H]2[C@H](O)[C@@H](O[C@H]3O[C@H](CO)[C@@H](O)[C@H](N)[C@H]3O)[C@H](N)C[C@@H]2N)[C@H](N)C[C@@H]1O [TOBRAMYCIN],≥ 2050 µg/mL,≥ 2050 µg/mL,≥ 2050 µg/mL,–
